# ChEMBL document CHEMBL4616666, “Discovery of SHP2-D26 as a First, Potent, and Effective PROTAC Degrader of SHP2 Protein” (J Med Chem, 2020)
# The source made the active and inactive calls. The calls are words filed in the database; no cut-off is given here.
# Experiments:
# [1] = target: T1, von Hippel-Lindau disease tumor suppressor/Tyrosine-protein phosphatase non-receptor type 11 (Homo sapiens, UniProt Q06124+P40337); experiment: Protac activity at VHL1/SHP2 in human KYSE520 cells assessed as induction of SHP2 degradation at 100 nM measured after 8 hrs by Western blot analysis relative to control; format: cell-based
# Method in brief: (§1)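 Kinetics: cells were seeded overnight in 6-well plates, then given degrader at 100 nM for 2, 4, 8, 12 and 24 h. Harvested cells were lysed in RIPA with protease/phosphatase inhibitors and SHP2 was read by Western blot against GAPDH loading control. KYSE520 were grown in RPMI 1640 and MV4;11 in IMDM, both with 10% FBS.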
# Target sequence in this assay (P40337 whole entry partner, one chain of several): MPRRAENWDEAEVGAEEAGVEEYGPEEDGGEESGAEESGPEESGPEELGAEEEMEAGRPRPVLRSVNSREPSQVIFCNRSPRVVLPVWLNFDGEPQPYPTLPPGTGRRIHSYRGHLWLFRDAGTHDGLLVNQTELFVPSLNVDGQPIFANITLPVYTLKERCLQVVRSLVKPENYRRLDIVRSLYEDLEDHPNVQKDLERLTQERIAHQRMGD
# [2] = target: T1, von Hippel-Lindau disease tumor suppressor/Tyrosine-protein phosphatase non-receptor type 11; experiment: Protac activity at VHL1/SHP2 in human KYSE520 cells assessed as induction of SHP2 degradation at 0.1 uM measured after 3 hrs in presence of E1 inhibitor MLN4924 by Western blot analysis; format: cell-based
# Method in brief: (§2)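 KYSE520 cells in RPMI 1640 + 10% FBS were pretreated 1 h with VHL-1 ligand (10 μM), SHP2 inhibitor (10 μM), MLN4924 (0.5 μM) or MG132, then given degrader at 0.1 μM for 3 h. Cells were lysed in RIPA with protease/phosphatase inhibitors and run on 4–12% SDS–PAGE/PVDF Western blot for SHP2, with GAPDH as loading control.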
# Target sequence in this assay (P40337 whole entry partner, one chain of several): as above
# [3] = target: T1, von Hippel-Lindau disease tumor suppressor/Tyrosine-protein phosphatase non-receptor type 11; experiment: Protac activity at VHL1/SHP2 in human KYSE520 cells assessed as reduction in ERK phosphorylation measured after 48 hrs by Western blot analysis; format: cell-based
# Target sequence in this assay (P40337 whole entry partner, one chain of several): as above
# [4] = target: T1, von Hippel-Lindau disease tumor suppressor/Tyrosine-protein phosphatase non-receptor type 11; experiment: Protac activity at VHL1/SHP2 in human KYSE520 cells assessed as induction of SHP2 degradation at 1 uM measured after 6 hrs by Western blot analysis relative to control; format: cell-based
# Method in brief: (§3)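 KYSE520 cells in RPMI 1640 + 10% FBS, 37 °C, 5% CO2, were exposed to degrader for 6 h. SHP2 was measured by Western blot and densitometry, with background-subtracted band normalized to net GAPDH band. Values are the average of three independent experiments.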
# Target sequence in this assay (P40337 whole entry partner, one chain of several): as above
# [5] = target: T1, von Hippel-Lindau disease tumor suppressor/Tyrosine-protein phosphatase non-receptor type 11; experiment: Protac activity at VHL1/SHP2 in human MV4-11 cells assessed as induction of SHP2 degradation measured after 12 hrs by Western blot analysis; format: cell-based
# Method in brief: (§4)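 Dose–response: KYSE520 (RPMI 1640) or MV4;11 (IMDM) cells, with 10% FBS, were treated across a concentration range for 12 h. SHP2 was measured by Western blot and densitometry, normalized to GAPDH band density.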
# [6] = tested on: MV4-11; experiment: Potency index, ratio of SHP099 IC50 to test compound IC50 for growth inhibition of human MV4-11 cells; format: functional
# [7] = target: T1, von Hippel-Lindau disease tumor suppressor/Tyrosine-protein phosphatase non-receptor type 11; experiment: Protac activity at VHL1/SHP2 in human MV4-11 cells assessed as reduction in ERK phosphorylation at 100 nM measured after 48 hrs by Western blot analysis relative to control; format: cell-based; set-up: scale not given: the % may be the effect or the level left
# Target sequence in this assay (P40337 whole entry partner, one chain of several): as above
# [8] = tested on: MV4-11; experiment: Growth inhibition of human MV4-11 cells measured after 4 days by WST8 assay; conditions: MV4-11, 96 h
# [9] = target: T1, von Hippel-Lindau disease tumor suppressor/Tyrosine-protein phosphatase non-receptor type 11; experiment: Protac activity at VHL1/SHP2 in human KYSE520 cells assessed as reduction in ERK phosphorylation at 100 nM measured after 48 hrs by Western blot analysis; format: cell-based
# Target sequence in this assay (P40337 whole entry partner, one chain of several): as above
# [10] = target: T1, von Hippel-Lindau disease tumor suppressor/Tyrosine-protein phosphatase non-receptor type 11; experiment: Protac activity at VHL1/SHP2 in human KYSE520 cells assessed as induction of SHP2 degradation at 0.1 uM measured after 3 hrs in presence of SHP2 inhibitor by Western blot analysis; format: cell-based; method in brief: as §2
# [11] = target: T2, Tyrosine-protein phosphatase non-receptor type 11 (Homo sapiens) (UniProt Q06124); experiment: Inhibition of SHP2 in human MV4-11 cells assessed as reduction in ERK phosphorylation at >3000 nM measured after 48 hrs by Western blot analysis relative to control; format: cell-based
# T2 sequence (whole entry): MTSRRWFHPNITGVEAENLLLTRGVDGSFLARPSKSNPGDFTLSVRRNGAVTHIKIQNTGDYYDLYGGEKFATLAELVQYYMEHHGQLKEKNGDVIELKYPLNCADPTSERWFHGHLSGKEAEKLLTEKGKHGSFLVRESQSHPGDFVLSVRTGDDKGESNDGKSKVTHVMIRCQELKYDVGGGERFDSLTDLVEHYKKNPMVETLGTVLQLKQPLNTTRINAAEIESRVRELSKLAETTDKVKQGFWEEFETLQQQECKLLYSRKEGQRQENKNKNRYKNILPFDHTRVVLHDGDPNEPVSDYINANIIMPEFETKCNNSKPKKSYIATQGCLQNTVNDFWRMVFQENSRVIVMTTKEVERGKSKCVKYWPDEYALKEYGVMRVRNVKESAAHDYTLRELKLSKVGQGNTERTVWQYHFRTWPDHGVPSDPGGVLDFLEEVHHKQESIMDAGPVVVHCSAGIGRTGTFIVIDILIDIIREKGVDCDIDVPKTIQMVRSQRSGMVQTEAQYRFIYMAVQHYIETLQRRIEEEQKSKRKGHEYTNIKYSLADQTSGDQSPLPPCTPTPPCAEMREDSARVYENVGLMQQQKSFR
# [12] = target: T1, von Hippel-Lindau disease tumor suppressor/Tyrosine-protein phosphatase non-receptor type 11; experiment: Protac activity at VHL1/SHP2 in human KYSE520 cells assessed as induction of SHP2 degradation at 0.1 uM measured after 3 hrs in presence of VHL-1 ligand by Western blot analysis; format: cell-based; method in brief: as §2
# [13] = target: T1, von Hippel-Lindau disease tumor suppressor/Tyrosine-protein phosphatase non-receptor type 11; experiment: Protac activity at VHL1/SHP2 in human MV4-11 cells assessed as induction of SHP2 degradation at 0.1 uM measured after 24 hrs by Western blot analysis relative to control; format: cell-based
# Method in brief: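 MV4;11 cells in IMDM + 10% FBS were exposed to degrader for 24 h. SHP2 was quantified by Western blot densitometry, with background-subtracted band divided by net GAPDH loading-control band. Average of three independent experiments.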
# [14] = target: T1, von Hippel-Lindau disease tumor suppressor/Tyrosine-protein phosphatase non-receptor type 11; experiment: Protac activity at VHL1/SHP2 in human KYSE520 cells assessed as induction of SHP2 degradation at 0.1 uM measured after 6 hrs by Western blot analysis relative to control; format: cell-based; method in brief: as §3
# [15] = tested on: KYSE-520 cell line; experiment: Growth inhibition of human KYSE520 cells measured after 4 days by WST8 assay; conditions: KYSE-520, 96 h
# [16] = tested on: KYSE-520 cell line; experiment: Potency index, ratio of SHP099 IC50 to test compound IC50 for growth inhibition of human KYSE520 cells; format: functional
# [17] = target: T1, von Hippel-Lindau disease tumor suppressor/Tyrosine-protein phosphatase non-receptor type 11; experiment: Protac activity at VHL1/SHP2 in human MV4-11 cells assessed as induction of SHP2 degradation at 100 nM measured after 4 to 8 hrs by Western blot analysis; format: cell-based; method in brief: as §1
# [18] = target: T1, von Hippel-Lindau disease tumor suppressor/Tyrosine-protein phosphatase non-receptor type 11; experiment: Protac activity at VHL1/SHP2 in human KYSE520 cells assessed as induction of SHP2 degradation at 0.1 uM measured after 3 hrs in presence of proteasome inhibitor MG132 by Western blot analysis; format: cell-based; method in brief: as §2
# [19] = target: T1, von Hippel-Lindau disease tumor suppressor/Tyrosine-protein phosphatase non-receptor type 11; experiment: Protac activity at VHL1/SHP2 in human KYSE520 cells assessed as induction of SHP2 degradation at 100 nM measured within 4 hrs by Western blot analysis; format: cell-based; method in brief: as §1
# [20] = target: T1, von Hippel-Lindau disease tumor suppressor/Tyrosine-protein phosphatase non-receptor type 11; experiment: Protac activity at VHL1/SHP2 in human MV4-11 cells assessed as reduction in ERK phosphorylation measured after 48 hrs by Western blot analysis; format: cell-based
# [21] = target: T1, von Hippel-Lindau disease tumor suppressor/Tyrosine-protein phosphatase non-receptor type 11; experiment: Protac activity at VHL1/SHP2 in human KYSE520 cells assessed as induction of SHP2 degradation measured after 12 hrs by Western blot analysis; format: cell-based; method in brief: as §4
# [22] = Aqueous solubility of the compound; format: physicochemical; conditions: buffer
smiles,measurement,setting,value
"Cc1ncsc1-c1ccc([C@H](C)NC(=O)[C@@H]2C[C@@H](O)CN2C(=O)[C@@H](NC(=O)CCCCCCCCN2CCN(C(=O)CCC(=O)Nc3cccc(Sc4ncc(N5CCC(C)(N)CC5)nc4N)c3Cl)CC2)C(C)(C)C)cc1 (single isomer, unassigned)",Activity,[1],100%
same,Activity,[2],inactive
same,Activity,[3],Dose-dependent effect
same,Activity,[4],> 95%
same,Activity,[5],Dose-dependent effect
same,DC50,[5],2.6 nM
same,Ratio IC50,[6],100
same,Activity,[7],100%
same,IC50,[8],9.9 nM
same,Activity,[9],Active
same,Activity,[10],inactive
same,inhibition,[11],100%
same,Activity,[12],inactive
same,Activity,[13],> 95%
same,Activity,[14],> 95%
same,IC50,[15],660 nM
same,Ratio IC50,[16],28
same,Activity,[17],Active
same,Activity,[18],inactive
same,Activity,[19],Active
same,Activity,[20],Dose-dependent effect
same,Activity,[21],Dose-dependent effect
same,DC50,[21],6 nM
same,solubility,[22],Soluble
